Jurkat NFkB inh: inhibitors of the PMA/ionomycin-induced NF-kB reporter in Jurkat cells; AID 435003; PMA/ionomycin-induced NF-kB luciferase reporter, luminescence; inhibition, % at 4 µM; 0.53% of 330,000 active; in the data active means inhibition above about 50%
HSF1 inhib: HSF1 inhibition; NIH3T3-HGL HSE-luciferase, MG132-induced, luminescence 8 h; stronger effect = lower value; activity change, negative = inhibition, % at 7.5 µM (by protocol); 0.77% of 300,000 active;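 active means more than half of replicate wells show activity change below -50%, luminescence cut by over half; inconclusive means some wells, but at most half, below -50%; inactive means no replicate well below -50%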;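 further: luciferase reports HSF-1 transcriptional activity via heat shock element; 0% = median of DMSO wells and -100% = zero luminescence signal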
GPR7 antag: antagonists of human GPR7 (neuropeptides B/W receptor 1). P48145. inhibition, % at 4.4 µM. 1.1% of 290,000 active. GPR7-expressing cells, fluorescence antagonist assay; in the data active means inhibition above about 16%, passing the limit was not always enough;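 further: cells stimulated with the agonist NPW; 0% = agonist with vehicle and 100% = vehicle without agonist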
Target sequence (P48145 whole entry, looked up): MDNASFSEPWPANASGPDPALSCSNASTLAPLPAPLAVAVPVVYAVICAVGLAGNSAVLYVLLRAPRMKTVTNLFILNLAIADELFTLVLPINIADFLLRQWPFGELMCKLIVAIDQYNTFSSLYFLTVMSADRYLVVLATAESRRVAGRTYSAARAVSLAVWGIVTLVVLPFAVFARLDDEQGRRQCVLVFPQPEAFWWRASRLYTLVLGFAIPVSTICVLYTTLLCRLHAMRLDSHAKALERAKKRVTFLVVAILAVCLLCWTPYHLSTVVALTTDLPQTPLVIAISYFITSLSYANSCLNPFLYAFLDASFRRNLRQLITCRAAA
HSF-1 act: increases HSF-1 driven luciferase reporter signal; NIH3T3-HGL HSF-1 luciferase reporter, MG132, 8 h; 100% = twice DMSO control signal; activation, % at 9 µM; 1.7% of 300,000 active; AID 504408;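 active means mean replicate activation of at least 50% with a set share of replicates each reaching 50%; inconclusive means only one of those two conditions met; inactive means mean below 50% and too few replicates reaching it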;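 further: 0% = median of the neutral control wells and 100% = twice that signal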
T cruzi inh: blocks replication of Trypanosoma cruzi | T. cruzi beta-gal in NIH3T3, luminescence, 90 h | inhibition, % (concentration not given with the values) | 1.4% of 300,000 active | AID 1885;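 active means mean inhibition across valid replicates above about 55%, limit read from the data; inconclusive means mean below that limit but half or more replicates reach it; inactive means mean below it, under half of replicates reach it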;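 further: signal also drops with host cell toxicity which is not excluded here; 0% = plate median of DMSO wells and 100% = zero luminescence signal; higher percent means less beta-gal luminescence so fewer parasites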
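System – NIH/3T3 host cells with β-galactosidase reporter T. cruzi · Doses – single 50 nL compound addition per well in DMSO · Reagent – 5000 T. cruzi trypomastigotes/well · Medium – Low-serum DMEM with 2% FBS · Timing – ≥90 h infection period, 3 h prior cell attachment · Evaluation – parasite load inhibition, % · Technique – GalScreen luminescence, 60 min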
697 NFkB inh: inhibitors of the PMA/ionomycin-induced NF-kB reporter in 697 B cells; 697 B-cell NF-kB luciferase reporter, 16 h; inhibition, % at 4 µM; 0.33% of 330,000 active; in the data active means inhibition above about 35%
GPR7 antag cf: confirmation of human GPR7 antagonists | inhibition, % at 4.4 µM | GPR7-expressing cells, calcium fluorescence antagonist mode | shares compounds with GPR7 antag | 52% of 2,400 active | AID 1952; in the data active means inhibition above about 24%;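 further: stimulated with the GPR7 agonist NPW; 0% = agonist plus vehicle and 100% = vehicle alone without agonist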
MCHR1 antag: MCHR1 (human) antagonism in GPR7 counter-screen; 62% of 2,400 active; inhibition, % at 4.4 µM; shares compounds with GPR7 antag; MCHR1-expressing cells, fluorescence antagonist assay; AID 2148; in the data active means inhibition above about 22%;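 further: 0% = vehicle with agonist and 100% = vehicle without agonist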
Active calls of the source: *. Compounds with a hit are over-represented: about 4.8% of the library has one in this group of screens.

For CCCCNc1c2c3c(cccc3n(C)c1=O)C(=O)c1ccccc1-2 the results were Jurkat NFkB inh 6.5, HSF1 inhib 28.9, GPR7 antag 21.0*, HSF-1 act inconclusive, T cruzi inh 45.2, 697 NFkB inh 11.8, GPR7 antag cf 64.7* and MCHR1 antag 81.4*.
Screening N=c1n(CCN2CCCC2)c2ccccc2n1CC(O)c1ccco1 (stereo not given) returned Jurkat NFkB inh -10.5, HSF1 inhib 3.9, GPR7 antag -11.2, HSF-1 act 11.2, T cruzi inh 1.8 and 697 NFkB inh 24.0.
`CCC(=O)N(CCC1(C(C)C)CCOC(C)(C)C1)C(C)c1cccs1` (stereo not given) gave Jurkat NFkB inh 1.9, HSF1 inhib 5.6, GPR7 antag 25.0*, HSF-1 act 16.2, T cruzi inh 7.8, 697 NFkB inh -3.4, GPR7 antag cf 7.2 and MCHR1 antag 4.4.
Screening CCOC(=O)N1CCC(N2C(=O)c3ccc(C(=O)Nc4ccc(OC)c(OC)c4)cc3C2=O)CC1 returned Jurkat NFkB inh 7.1, HSF1 inhib -4.9, GPR7 antag -0.6, HSF-1 act -2.8, T cruzi inh -12.8 and 697 NFkB inh -17.6.
Screening Cc1ccc(S(=O)(=O)N2CCOCC2)cc1NC(=O)c1cc2c(s1)CCC2 returned Jurkat NFkB inh 6.7, HSF1 inhib -1.8, GPR7 antag 0.2, HSF-1 act 1.2, T cruzi inh 52.1 and 697 NFkB inh 12.6.
O=C(CCS(=O)(=O)c1ccccc1Cl)NCCC1=CCCCC1 was read as Jurkat NFkB inh -5.9, HSF1 inhib 6.6, GPR7 antag 7.6, HSF-1 act 19.2, T cruzi inh 0.1 and 697 NFkB inh 2.2.
For Cc1cccc2cc(CN(Cc3ccccc3)C(=S)NCCCN(C)C)c(=O)[nH]c12 the results were Jurkat NFkB inh -28.6, HSF1 inhib -74.1*, GPR7 antag 52.6*, HSF-1 act -78.4, T cruzi inh 23.6, 697 NFkB inh -3.0, GPR7 antag cf 47.8* and MCHR1 antag 27.9*.
CCC(=O)OCC(=O)Nc1cc([N+](=O)[O-])ccc1OC was read as Jurkat NFkB inh 16.8, HSF1 inhib 0.2, GPR7 antag -16.1, HSF-1 act 10.5, T cruzi inh -6.0 and 697 NFkB inh 4.1.
For COc1ccc(Cc2nc3ccc(C(=O)NCCc4ccccn4)cc3o2)cc1OC the results were Jurkat NFkB inh -6.5, HSF1 inhib 28.8, GPR7 antag 22.3*, HSF-1 act 48.2, T cruzi inh 3.9, 697 NFkB inh -15.0, GPR7 antag cf 1.5 and MCHR1 antag 14.5.
CN(C)CCN(C(=O)/C=C/c1cccs1)c1nc2ccc(Br)cc2s1 was read as Jurkat NFkB inh 14.3, HSF1 inhib 12.6, GPR7 antag 25.0*, HSF-1 act 28.6, T cruzi inh 27.9, 697 NFkB inh 13.1, GPR7 antag cf 58.9* and MCHR1 antag 67.8*.
`CC(=O)c1ccc(N2CCN(CC(O)COC(c3ccccc3)c3ccccc3)CC2)cc1` (stereo not given) gave Jurkat NFkB inh -12.0, HSF1 inhib -1.9, GPR7 antag 27.2*, HSF-1 act 15.6, T cruzi inh 10.0, 697 NFkB inh -17.1, GPR7 antag cf 35.0* and MCHR1 antag 34.4*.
Screening Clc1ccccc1OCc1nc(-c2ccncc2)no1 returned Jurkat NFkB inh -86.3, GPR7 antag -1.4 and 697 NFkB inh -106.7.
Screening O=C(NCc1ccco1)c1sc2cc(Cl)ccc2c1Cl returned Jurkat NFkB inh -18.6, HSF1 inhib 19.8, GPR7 antag 35.7*, HSF-1 act 15.7, T cruzi inh -33.3, 697 NFkB inh -6.6, GPR7 antag cf 22.1 and MCHR1 antag 31.5*.
Screening CC(C)Cc1ccc(C(C)C(=O)Nc2ccc(O)cc2)cc1 (stereo not given) returned Jurkat NFkB inh 15.0, HSF1 inhib 1.2, GPR7 antag 82.6*, HSF-1 act 3.0, T cruzi inh 13.9, 697 NFkB inh -11.2, GPR7 antag cf 88.2* and MCHR1 antag 94.8*.
